# Source: PubChem
# Compounds with a hit are over-represented: about 27% of the library has one in this group of screens.
# Cav32 inh = inhibitors of human Cav3.2 T-type calcium channel; O95180; Cav3.2-expressing cells, Fluo-4 calcium fluorescence FDSS; stronger effect = lower value; B-score at 10 µM; actives 4% (n = 100,000); AID 449739;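 active means single-dose well whose peak fluorescence ratio is a statistical outlier from its plate by either plate-standardised score or position-corrected B-score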
# CYP2C19 inh = human CYP2C19 inhibition; actives 21% (n = 96,000); P33261; CYP2C19 Supersomes, luciferin-H EGE luminescence, 30 min; inhibition, % at 5 µM;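 active means CYP2C19 inhibition above a set limit at 5 µM in the primary screen, cut at about 50% in these data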;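 further: plate controls were negative control wells for no effect and 2.5 mM tranylcypromine positive control for full effect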
# CYP2C9 inh = human CYP2C9 inhibition | P11712 | CYP2C9 Supersomes, luciferin-H conversion, luminescence | inhibition, % at 5 µM | actives 20% (n = 96,000) | AID 777;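 active means blocking of liver enzyme CYP2C9 beyond about 50% at 5 µM, limit read from the data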
# Target sequence (P11712 whole entry, looked up): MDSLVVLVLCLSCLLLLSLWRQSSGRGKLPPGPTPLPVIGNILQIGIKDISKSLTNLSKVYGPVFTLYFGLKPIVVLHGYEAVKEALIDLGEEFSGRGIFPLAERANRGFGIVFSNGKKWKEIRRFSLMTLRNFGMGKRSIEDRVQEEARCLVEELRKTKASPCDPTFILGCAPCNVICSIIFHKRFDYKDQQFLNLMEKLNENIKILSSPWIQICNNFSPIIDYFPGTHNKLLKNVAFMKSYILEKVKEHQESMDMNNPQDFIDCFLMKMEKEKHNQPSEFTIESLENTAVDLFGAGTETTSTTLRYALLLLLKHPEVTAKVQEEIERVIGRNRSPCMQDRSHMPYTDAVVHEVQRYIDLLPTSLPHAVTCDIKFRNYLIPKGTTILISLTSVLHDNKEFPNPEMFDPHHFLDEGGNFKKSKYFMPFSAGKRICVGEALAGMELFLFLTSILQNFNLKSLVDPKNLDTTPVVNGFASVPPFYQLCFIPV
# HIV Rev-RRE inh = disrupts HIV-1 Rev binding to RRE RNA; P05866; Rev peptide-RRE RNA binding, FRET; inhibition, % at 8 µM; actives 0.79% (n = 97,000);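 active means inhibition above the screen-wide mean plus 3 SD, cut at about 35% in these data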;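 further: 0% = median DMSO wells and 100% = median Neomycin B control wells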
# Target sequence (P05866 whole entry, looked up): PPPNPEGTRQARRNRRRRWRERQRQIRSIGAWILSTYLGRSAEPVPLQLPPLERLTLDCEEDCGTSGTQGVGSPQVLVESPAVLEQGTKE
#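 Test system – labelled RRE RNA duplex and labelled Rev peptide · Reagent – labelled Rev peptide · Doses – one concentration, 8 µM nominal · Incubation – 5 + 15 min at 25 °C · Signal – FRET fluorescence readout · Read-out basis – % inhibition of FRET ratio versus controls · Control set – DMSO wells as 0% and neomycin B wells as 100% inhibition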
# CYP2C9 act = activators of human CYP2C9; P11712; recombinant CYP2C9, luciferin-H conversion, luminescence; stronger effect = higher value; factor 1 = untreated enzyme, 0 = blocked; activation factor at 5 µM; actives 1.4% (n = 96,000);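 active means activation factor of 2 or more for CYP2C9 at a 5 µM dose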;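 further: 0 = sulfaphenazole-blocked wells and 1 = vehicle-only wells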
# CYP2C19 act = cytochrome P450 2C19 (human) activation; P33261; recombinant CYP2C19, luciferin-H EGE luminescence; stronger effect = higher value; 0 = fully inhibited enzyme, 1 = untreated enzyme; activation factor at 5 µM; 96,000 tested, under 10 active; AID 1025;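 active means activation factor of at least 2 at 5 µM in the primary screen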;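 further: 0 = wells with 2.5 mM tranylcypromine and 1 = vehicle-only wells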
# Numbers without * were called inactive; nt = no result shown.
SMILES,Cav32 inh,CYP2C19 inh,CYP2C9 inh,HIV Rev-RRE inh,CYP2C9 act,CYP2C19 act
O=C(C/C=N/OCc1ccc(Cl)cc1Cl)c1ccc(Cl)cc1,-2.93,28.0,1.3,19.6,1,0.7
Cc1cc(Nc2cccc(F)c2)n2nc(C)nc2n1,-0.0764,nt,nt,nt,nt,nt
CCN1CCN(c2ncnc3c2nnn3Cc2ccccc2)CC1,-2.29,49.3,0.7,1.4,1,0.5
Cc1ccc(N2CC(C(=O)NCCCn3ccnc3)CC2=O)cc1 (stereo unspecified),-0.551,85.2*,76.1*,5.7,0.2,0.1
CCOC(=O)C1=C(C)OC(N)=C(C#N)C1c1ccoc1 (stereo unspecified),1.53,53.5*,15.6,nt,0.8,0.5
O=C(NC1CC2CCCC(C1)N2Cc1cccs1)N1CCOCC1 (stereo unspecified),0.299,13.1,-16.0,6.1,1.2,0.9
Cc1c(NC(=O)C2CCCN2S(=O)(=O)c2ccccc2)c(=O)n(-c2ccccc2)n1C (stereo unspecified),0.0759,5.3,-4.7,3.2,1,0.9
CCOP(=O)(OCC)C(C#N)=C1SCN(c2ccc(Cl)cc2)CS1,0.122,32.4,61.1*,0.1,0.4,0.7
COc1ccc(OC)c(N2C(=O)CC(C(C)c3ccccc3)C2=O)c1 (stereo unspecified),-0.251,66.2*,19.1,-2.4,0.8,0.3
CC(=O)N1C(Nc2ccc(Cl)cc2)CCN1c1ccccc1 (stereo unspecified),-0.299,18.5,4.8,2.8,1,0.8
CCCSc1nnc(CSc2nc3nc(C)cc(C)n3n2)o1,0.462,13.5,5.9,-0.2,0.9,0.9
CCCOc1ccc(/C=C/C(=O)Nc2ccc([N+](=O)[O-])cc2C)cc1,0.0352,3.7,15.5,7.5,0.8,1
Cc1cc(Cl)c(S(=O)(=O)Nc2ccc3c(c2)OCO3)cc1OCC(N)=O,0.155,90.0*,62.1*,2.6,0.4,0.1
CCOc1ccc(C2OC34CCCCC3C(C#N)(C#N)C2(C#N)C(=N)O4)cc1OC (stereo unspecified),1.84,8.4,-10.9,31.9,1.1,0.9
COc1ccc(Cl)cc1NC(=O)C/C(C)=N/NC(=O)CC#N,-0.863,-15.6,-72.4,1.3,1.7,1.2
Cc1ccc(S(=O)(=O)N/N=C2/CC(c3ccccc3)Oc3ccccc32)cc1[N+](=O)[O-] (stereo unspecified),-0.586,67.3*,99.0*,10.7,0,0.3
Cc1cc(C)nc(SCC(=O)Nc2ccc(S(=O)(=O)NCCO)cc2)n1,0.0446,-0.1,14.7,8.8,0.9,1
CC(=O)NS(=O)(=O)c1ccc(NC(=O)C(Sc2ccccc2)c2ccccc2)cc1 (stereo unspecified),0.42,11.5,34.7,0.6,0.7,0.9
COc1ccc(OC)c(C2C(C(C)=O)=C(O)C(=O)N2c2ccc(O)cc2)c1 (stereo unspecified),-0.312,14.0,19.7,-0.6,0.8,0.9
Cc1[nH]c2ccccc2c1SCC(=O)N1CCN(c2ccccc2)CC1,-3.2,49.0,5.0,5.1,0.9,0.5
Cc1ccc(C(=O)C2COC(=O)C2)cc1 (stereo unspecified),0.525,-0.2,-6.8,3.3,1.1,1
O=C(NC1CC1)C1=NOC(CNc2ncc(C(F)(F)F)cc2Cl)C1 (stereo unspecified),0.232,84.6*,-138.8,-6.4,2.4*,0.2
Cc1ccc(C(=O)NCc2ccc(Cl)c(Cl)c2)o1,-0.309,84.5*,34.9,4.8,0.7,0.2
Cc1ccc(Sc2oc(/C=N/n3cnnc3)cc2Br)cc1,1.28,99.8*,16.1,-0.4,0.8,0
O=C1NC(c2ccccc2)=C(c2ccc3ccccc3n2)C(c2ccncc2)N1 (stereo unspecified),0.531,83.4*,88.8*,-0.4,0.1,0.2
SMILES,Cav32 inh,CYP2C19 inh,CYP2C9 inh,HIV Rev-RRE inh,CYP2C9 act,CYP2C19 act
N#CC1=C(SCC(N)=O)NC2=C(C(=O)c3ccccc32)C1c1ccc(Cl)cc1 (stereo unspecified),0.46,47.6,63.0*,9.8,0.4,0.5
CC(C)NC(=O)c1ccccc1NC(=O)CS(=O)(=O)Cc1ccccc1,-1.46,17.1,80.4*,7.6,0.2,0.8
CCn1c(Cn2nnc(-c3ccccc3)n2)nnc1SCC(=O)Nc1cccc(C(C)=O)c1,-2.59,69.7*,41.5,8.3,0.6,0.3
Cc1nn(Cc2ccc(Cl)cc2Cl)c(Cl)c1/C=C/C(=O)OCC(=O)NCC(F)(F)F,-0.187,22.3,42.0,3.0,0.6,0.8
Cc1cc(NS(=O)(=O)c2ccc(CC(C)C)cc2)no1,-0.889,72.5*,90.0*,2.6,0.1,0.3
N#C/C(=C\c1cc(Cl)ccc1O)C(=O)NC1CCCCC1,-0.343,18.5,61.2*,2.5,0.4,0.8
O=C(c1ccc2c(c1)OCO2)N1CCC2(CC1)Oc1ccc(Cl)cc1C(=O)C21CC(c2ccc(Cl)cc2)=NO1 (stereo unspecified),0.0361,nt,nt,nt,nt,nt
CCOC(=O)N1CCN(C(=O)c2ccc3c(=O)n(CCc4ccccc4)c(=O)[nH]c3c2)CC1,1.04,48.6,16.8,7.9,0.8,0.5
C=CCSc1nnc2n(-c3ccccc3OC)c(=O)c3c4c(sc3n12)CCC4,0.546,4.8,-12.4,nt,1.1,1
Cc1cccc(OCCCSc2nc3ccccc3[nH]2)c1,-8.07*,76.7*,1.6,12.0,1,0.2
CC1SCCN1S(=O)(=O)c1ccc2ccccc2c1 (stereo unspecified),-2.65,nt,nt,0.3,nt,nt
Cc1nn(Cc2cccc(C(=O)NC(C)c3ccc(C(C)(C)C)cc3)c2)c(C)c1[N+](=O)[O-] (stereo unspecified),-1.79,78.2*,86.7*,15.5,0.1,0.2
CCCc1nc2c(nnn2Cc2ccccc2)c(=O)[nH]1,0.637,78.5*,0.5,4.8,1,0.2
O=C(/C=C/N1CCOCC1)c1ccc(-c2ccccc2)cc1,-0.0307,20.6,89.0*,-2.9,0.1,0.8
Cc1cc(/C=N/NC(=O)c2cccs2)c(C)n1-c1ccccc1,-7.89*,2.5,18.4,4.8,0.8,1
COC(=O)C[C@H]1c2cc(C(F)(F)F)ccc2S(=O)(=O)N1Cc1ccccc1OC,-0.972,nt,nt,nt,nt,nt
CCCC[C@@H]1CNC(=S)N1CCCC,0.896,nt,nt,nt,nt,nt
Cc1ccc(-c2nnn(CC(=O)N(c3ccccc3)C(C(=O)NC3CCCC3)c3ccco3)n2)o1 (stereo unspecified),0.501,18.8,-6.6,11.1,1.1,0.8
COc1ccc2c(CC(=O)OCC(=O)Nc3ccc4c(c3)OCO4)coc2c1,-0.491,16.0,37.7,nt,0.6,0.8
CCCOc1ccc(NC2=CC(=O)CC(C)(C)C2)cc1,0.0228,37.3,78.9*,-3.2,0.2,0.6
CCn1c(=O)cc(SCC(=O)Nc2cccnc2)c2ccccc21,-0.247,-12.7,-144.5,2.6,2.4*,1.1
Cc1ccccc1-n1c(C)nc2ccccc21,-0.438,82.1*,54.0*,-2.7,0.5,0.2
